# High-throughput results from PubChem BioAssay.
# CHT PAM – allosterically activates the human high affinity choline transporter | Q9GZV3 | CHT-expressing cells, membrane potential dye, choline EC20; hits give high values; LV-AA mutant CHT in HEK293 cells | B-score at 10 µM | actives 0.49% (n = 310,000);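 active = initial fluorescence not abnormally high and integrated response B-score, plate-corrected, over 3 SD above library mean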
# Target sequence (Q9GZV3 whole entry, looked up): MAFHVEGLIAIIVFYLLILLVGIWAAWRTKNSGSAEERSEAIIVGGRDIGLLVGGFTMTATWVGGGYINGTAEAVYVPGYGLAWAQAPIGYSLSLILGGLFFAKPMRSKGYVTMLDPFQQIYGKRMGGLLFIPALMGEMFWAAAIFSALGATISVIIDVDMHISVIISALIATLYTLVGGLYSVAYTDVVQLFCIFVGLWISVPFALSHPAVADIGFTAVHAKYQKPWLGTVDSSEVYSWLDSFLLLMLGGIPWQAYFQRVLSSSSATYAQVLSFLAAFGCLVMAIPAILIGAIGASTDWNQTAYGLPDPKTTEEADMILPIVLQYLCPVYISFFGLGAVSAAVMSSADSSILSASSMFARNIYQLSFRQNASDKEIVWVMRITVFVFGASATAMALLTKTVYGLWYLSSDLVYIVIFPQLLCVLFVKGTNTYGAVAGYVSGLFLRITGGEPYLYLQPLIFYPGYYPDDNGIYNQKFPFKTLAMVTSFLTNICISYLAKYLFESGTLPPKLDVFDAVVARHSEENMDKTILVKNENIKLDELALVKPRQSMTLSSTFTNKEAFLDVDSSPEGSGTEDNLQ
# GalR3 antagonist – human GalR3 antagonism | O60755 | actives 0.44% (n = 360,000) | HEK293 GalR3-CNG cAMP membrane potential fluorescence; galR3 body fused to GalR1 C-terminus | inhibition, % at 3 µM;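 active = inhibition above the screen-wide average plus 3 SD, cut at about 13% in these data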;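 also: forskolin and galanin both at EC90 stimulate the cells; cAMP rise reported by CNG channel membrane potential dye signal; 0% = forskolin plus galanin with DMSO and 100% = forskolin alone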
# NR2F2 inh – inhibitors of human COUP-TFII (NR2F2) | P24468 | HEK293T NGFI-A luciferase reporter, luminescence | inhibition, % at 8.6 µM | actives 0.7% (n = 370,000) | AID 686940;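 active = inhibition above a per-plate cutoff, mean inhibition of test wells between control levels plus 3 SD, cut at about 38% in these data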;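 also: cells cotransfected with COUP-TFII expression vector driving the NGFI-A reporter; 0% = median of COUP-TF2 test wells and 100% = reporter-only cells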
# CHT inh – inhibitors of human choline transporter CHT. Q9GZV3. CHT-expressing cells, membrane potential dye, choline response; hits give low values. B-score at 10 µM. actives 0.86% (n = 310,000). AID 488975;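 active = B-score over 3 SD under the library average, and starting fluorescence ratio not unusually high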;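 also: choline stimulus applied at its EC90 after an EC20 pre-addition; B-score computed on integrated fluorescence ratio after choline addition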
# NR2E3 ag-1 – human photoreceptor-specific nuclear receptor agonism. Q9Y5X4. CHO-S Gal4-NCOR/VP16-NR2E3 two-hybrid, luciferase. inhibition of corepressor binding, % at 3.98 µM. actives 0.35% (n = 360,000). AID 602229;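 active = inhibition above the mean of all tested compounds plus 3 SD, cut at about 70% in these data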;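 also: 0% = DMSO with NR2E3 transfected cells and 100% = cells lacking NR2E3 construct; higher means lower luciferase signal from less NR2E3 corepressor binding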
# NR2E3 ag-2 – activates human photoreceptor nuclear receptor NR2E3 | GST-NR2E3/biotin-RetCOR TR-FRET, 1536-well | inhibition of corepressor binding, % at 4.78 µM | actives 0.12% (n = 320,000);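 active = percent inhibition above the cutoff of mean plus 3 SD of all tested compounds, set per screening campaign, cut at about 20% in these data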;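 also: 0% = DMSO wells and 100% = biotin wells as full block of FRET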
#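 system = GST-tagged NR2E3 plus biotinylated RetCOR corepressor | input = 1.35 nM GST-NR2E3 | also added = 7 nM biotin-RetCOR | schedule = 5 h incubation at 4 °C | measured by = TR-FRET with europium anti-GST and streptavidin-D2, 340 nm excitation | read-out = percent loss of FRET ratio relative to control wells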
# NR2E3 ag conf – confirmation of human NR2E3 agonists. shares compounds with NR2E3 ag-1. CHO-S mammalian two-hybrid NR2E3-NCOR, luciferase luminescence. inhibition, % at 3.98 µM. actives 51% (n = 2,300);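 active = average inhibition above a cutoff equal to the mean inhibition of all tested compounds plus one SD, cut at about 70% in these data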;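 also: 0% = DMSO in NR2E3 cells and 100% = DMSO in cells lacking NR2E3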
# GAL4-VP16 luc – counter-screen for NR2E3 agonists: GAL4-VP16 reporter inhibitors. shares compounds with NR2E3 ag-1. CHO-S GAL4-VP16 luciferase reporter, luminescence. inhibition, % at 3.98 µM. actives 29% (n = 2,300);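 active = mean inhibition above a cutoff equal to the average over all tested compounds plus one standard deviation, cut at about 70% in these data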;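 also: luciferase from a UAS reporter driven by GAL4-VP16 transactivation; 0% = DMSO with VP16-transfected cells and 100% = DMSO with cells lacking VP16; higher means less reporter light so more repression of VP16 activity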
# GalR3 conf – GalR3 (human) antagonism, confirmation; shares compounds with GalR3 antagonist; HEK293 GalR3 CNG cAMP biosensor, membrane potential fluorescence; galR3 fused to GalR1 carboxy tail; challenged with forskolin and galanin at EC90; inhibition, % at 3 µM; actives 59% (n = 1,600);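 active = inhibition above the primary screen's cutoff, the mean inhibition of all screened compounds plus 3 SD, cut at about 13% in these data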;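 also: 0% = forskolin plus galanin and 100% = forskolin alone with DMSO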
# HEK-CNG parental – acts as nonspecific agonist in parental HEK-CNG cells; activation, % at 3 µM; shares compounds with GalR3 antagonist; AID 652268; HEK293-CNG parental cells, cAMP membrane potential fluorescence; normalised: DMSO wells 0%, forskolin wells 100%; actives 10% (n = 1,600); in the data active = activation above about 1.3%
# Gal4-VP16 ctr – VP16 inhibition counter-screen for COUP-TFII. shares compounds with NR2F2 inh. HEK293 Gal4-VP16 luciferase reporter, luminescence. inhibition, % at 8.5 µM. actives 25% (n = 2,500). AID 687007; in the data active = inhibition above about 13%
# COUP-TFII conf – COUP-TFII (NR2F2) inhibition, confirmation assay; shares compounds with NR2F2 inh; HEK293 NGFI-A luciferase reporter, luminescence; inhibition, % at 8.5 µM; actives 45% (n = 2,500); AID 687008;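 active = mean inhibition over three repeats above a set limit taken from the earlier primary screen, cut at about 38% in these data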;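 also: 100% = cells given the luciferase reporter alone without the COUP-TF2 vector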
# * = called active by the depositor; i = inactive; · = not tested or not shown; ! = not confirmed by another sample. In the library only some 2.3% were active in any assay of this set; here they are far more common.
SMILES,CHT PAM,GalR3 antagonist,NR2F2 inh,CHT inh,NR2E3 ag-1,NR2E3 ag-2,NR2E3 ag conf,GAL4-VP16 luc,Gal4-VP16 ctr,COUP-TFII conf,others
CC(=O)c1cn(CCOc2ccccc2C)c2ccccc12,i,4.0,60.9*,i,70.2*,1.6,94.0*,78.9*,0.0,53.8*,
Cc1ccsc1-c1nc(CSCC(=O)N2CCN(c3ccccc3)CC2)c(C)o1,i,·,14.8,i,58.3,4.0,34.8,27.3,·,·,
COC(=O)[C@H]1C[C@@]2(c3ccccc3)c3ccccc3N[C@H]2N1,·,·,2.3,·,·,·,·,·,·,·,
Cc1ccc(OCCN2CCN(c3ncnc4sc(C)c(C)c34)CC2)cc1,i,100.8*,73.4*,i,92.3*,2.1,98.3*,93.4*,-1.8,61.1*,GalR3 conf=104.2*;HEK-CNG parental=0.5
CN(CCOc1ccc(Cl)cc1)C(=O)c1cccc(S(=O)(=O)N2CCN(Cc3ccccc3)CC2)c1,·,31.2*,66.8*,·,83.6*,·,92.1*,73.9*,14.9*,57.7*,GalR3 conf=83.9*;HEK-CNG parental=0.9
CCOc1cccc(/C=N/NC(=S)Nc2ccccc2[N+](=O)[O-])c1O,i,-3.5,81.7*,i,82.7*,3.2,53.0,25.5,5.2,67.2*,
O=C(O)c1ccccc1C(=O)Nc1ccc(Oc2cccc3ccccc23)cc1,·,-6.6,100.0*,·,67.4,·,-16.3,23.4,45.7*,34.3,
O=C(NNc1ccccc1)C(=O)NNS(=O)(=O)c1ccc([N+](=O)[O-])cc1,i,4.2,-6.7,i,57.9,-1.9,52.8,26.4,·,·,
CC(C)(C)OC(=O)CC[C@@H](C(=O)NCCCCCCCCCCC(=O)N1CCN(C(=O)OC(C)(C)C)CC1)n1cc(CCCCCNC(=O)OC(C)(C)C)nn1,i,-3.7,0.9,i,-2.7,3.1,·,·,·,·,
O=S(=O)(NCc1ccncc1)c1ccc(Br)s1,i,104.8*,63.4*,i,102.6*,0.9,92.1*,77.8*,6.7,53.8*,GalR3 conf=116.3*;HEK-CNG parental=-0.1
COc1ccc(-c2csc(NC(=O)c3ccccc3NS(=O)(=O)c3ccc(F)c(F)c3)n2)cc1,i,91.5*,61.1*,-8.39*,98.2*,1.6,100.7*,90.5*,3.3,60.7*,GalR3 conf=106.1*;HEK-CNG parental=-0.9
CCN(CC)c1ccc(C=NNC(=O)Cc2cc(=O)[nH][nH]2)c(O)c1,·,·,-13.8,·,·,·,·,·,·,·,
Cc1cc(C(=O)CSc2nnc3ccccn23)c(C)n1-c1ccccc1,i,8.4,40.4*,i,61.6,-1.1,97.7*,-74.1,5.4,57.3*,
NC1=C(Cl)C(=O)c2ccc(S(N)(=O)=O)cc2C1=O,·,-4.7,85.5*,·,71.5*,·,9.7,18.9,92.2*,97.2*,
CCn1nc(C)c(CNC(=O)c2cc(COc3ccc(F)cc3Cl)on2)c1C,i,3.9,41.1*,i,51.0,0.9,85.7*,71.3*,8.9,43.9*,
Cc1cccc(-c2cccc3c4c([nH]c23)[C@@H]2C[C@H](N(C)C(=O)c3ccccc3C)[C@H]([C@H](C)O)C(=O)N2CC4)c1,·,·,3.2,·,·,·,·,·,·,·,
COC(=O)C1CN(Cc2ccc(Cl)cc2)CCS(=O)(=O)N1Cc1cn(Cc2ccc(Cl)cc2)nn1 (stereo not given),·,·,3.2,·,·,·,·,·,·,·,
COc1cccc(/C=C2\CC3(OC(=O)c4ccc(Cl)cc4)CCCN2C3)c1 (stereo not given),·,·,-13.9,·,·,·,·,·,·,·,
CC(C)(C)C(=O)Nc1ccc(N=Nc2ccccc2)cc1,i,-4.2,66.3*,i,55.9,1.1,25.8,-22.8,-8.7,60.3*,
Cc1ccc(S(=O)(=O)N2CCN(c3ncnc4sccc34)CC2)cc1C,·,-3.9,43.2*,·,105.2*,·,91.2*,78.9*,-3.4,24.4,
CCN1/C(=C/C(C)=C/c2sc3ccccc3[n+]2CC)Sc2ccccc21,i,-5.0,71.9*!,i,92.2*,-18.2,100.1*,95.2*,25.6*,74.4*,
CCN(CC)c1ccc(-c2nn3c(-c4ccccc4OC)nnc3s2)cc1,i,·,·,i,57.0,1.1,-38.2,7.8,·,·,
CN(C)[C@@H]1CCN(c2cccc3c2S(=O)(=O)N2CC[C@H](C2)O3)C1,·,·,-7.5,·,·,·,·,·,·,·,
CC(C)(C)c1ccc(-n2ncc3c2CCCC3NC(=O)C2(C(N)=O)CC2)cc1 (stereo not given),i,91.8*,65.3*,i,99.9*,-2.1,91.9*,81.0*,-8.2,59.9*,GalR3 conf=113.9*;HEK-CNG parental=0.0
CNC(=O)c1ccc(-c2cc3onc(-c4ccccc4)c3c(=O)n2C)cc1,·,-8.2,-16.3,·,-78.0,·,·,·,·,·,
SMILES,CHT PAM,GalR3 antagonist,NR2F2 inh,CHT inh,NR2E3 ag-1,NR2E3 ag-2,NR2E3 ag conf,GAL4-VP16 luc,Gal4-VP16 ctr,COUP-TFII conf,others
CCOC(=O)c1ccc(NS(=O)(=O)c2cc3c4c(c2)CCN4C(=O)CC3)cc1,i,-0.8,17.6,i,62.7,-1.6,22.0,28.2,·,·,
CCCc1ccc(OCc2ccc(C(=O)O)o2)c(OC)c1,i,-2.7,-19.8,i,-171.5,2.1,·,·,·,·,
COc1ccc(NS(=O)(=O)c2ccc(-c3cnc(C4CC4)o3)cc2)cc1OC,i,8.1,56.4*,i,104.0*,-0.1,94.1*,85.1*,0.9,49.7*,
Cc1ccc(NS(=O)(=O)c2ccc(C(=O)N3CCN(c4ncccn4)CC3)cc2)cc1,i,-5.5,39.1*,i,83.0*,-0.6,74.0*,57.1,-2.0,14.2,
COc1ccccc1NS(=O)(=O)c1ccc(NN=C2CCCC2)c([N+](=O)[O-])c1,i,-3.8,4.1,i,64.1,1.2,65.1,62.7,·,·,
CC1CCc2nc(NC(=O)CSc3nc4ccccc4o3)sc2C1 (stereo not given),i,-7.3,43.4*,i,84.4*,0.7,61.7,56.9,30.6*,67.8*,
COc1ccc(CCNC(=O)Cn2ncc3c2-c2cc(C)ccc2OC3)cc1,·,·,7.4,·,·,·,·,·,·,·,
